Laboratory results as given in ChEMBL document CHEMBL1123650, “In vivo characterization of hydroxamic acid inhibitors of 5-lipoxygenase” (J Med Chem, 1987).
Activity calls are given as the source filed them. The rule behind the calls is not given here.

What was measured:
Rattus norvegicus [1] = assay: Inhibition of leukotriene biosynthesis was determined in vivo with the rat peritoneal anaphylaxis model administered perorally at 100 mg/kg; type: functional; conditions: route oral
Outline: (§1)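 Fasted male Sprague-Dawley rats sensitized ip with rabbit anti-BSA in PBS pH 7.1, then challenged ip 3 h later with BSA (4 mg) in PBS containing 30 mM L-cysteine. Compound in 0.2% methylcellulose given by gavage 1 h before challenge; 6–8 rats per group. Peritoneal fluid collected 15 min after challenge, LTC4 measured by RIA. % inhibition vs control mean, ± SEM; significance at […].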

[2] = molecular target: T1, Polyunsaturated fatty acid 5-lipoxygenase (Rattus norvegicus, UniProt P12527); assay: In vitro inhibitory activity against 5-lipoxygenase in rat RBL-1 cells; type: cell-based
T1 sequence (P12527 whole entry): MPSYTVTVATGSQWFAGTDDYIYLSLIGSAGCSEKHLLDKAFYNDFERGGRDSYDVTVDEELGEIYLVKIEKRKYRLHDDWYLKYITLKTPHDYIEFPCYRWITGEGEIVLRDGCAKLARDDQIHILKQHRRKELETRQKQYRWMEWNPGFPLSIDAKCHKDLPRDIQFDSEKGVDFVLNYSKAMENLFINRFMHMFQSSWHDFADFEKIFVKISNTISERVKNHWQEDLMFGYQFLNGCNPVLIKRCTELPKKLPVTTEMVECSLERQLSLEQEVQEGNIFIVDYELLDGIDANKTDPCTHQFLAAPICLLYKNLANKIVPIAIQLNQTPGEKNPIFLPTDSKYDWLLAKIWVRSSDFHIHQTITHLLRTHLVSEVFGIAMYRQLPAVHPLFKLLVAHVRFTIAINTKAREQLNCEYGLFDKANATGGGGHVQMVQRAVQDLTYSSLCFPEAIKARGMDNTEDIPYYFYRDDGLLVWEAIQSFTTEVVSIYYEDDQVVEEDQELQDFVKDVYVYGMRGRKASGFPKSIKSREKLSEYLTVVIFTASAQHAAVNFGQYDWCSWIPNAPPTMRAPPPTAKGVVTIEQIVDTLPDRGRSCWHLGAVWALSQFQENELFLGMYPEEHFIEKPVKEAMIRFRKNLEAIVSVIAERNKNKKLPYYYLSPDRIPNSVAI
Outline: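 RBL-1 cell homogenate, 20000g supernatant (from 6 × 10^4 cells) in 200-μL incubations with 2% DMSO vehicle and varied inhibitor concentrations. Reaction started with radiolabeled arachidonic acid, stopped by acidification and ether extraction. Products separated from substrate by TLC and counted by scintillation. Triplicate incubations, compared against mean of vehicle controls (n = 8). IC50 with 95% confidence limits from linear regression of % inhibition vs log concentration.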

Rattus norvegicus [3] = assay: Plasma concentration was evaluated for corresponding hydroxamic acid metabolite at 100 mg/kg dose peroral administration in rats after 20 min; type: functional, organism-based; parameters: dose 100 mg/kg
Outline: (§2)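 Rats dosed by oral gavage, 100 mg/kg suspended in 0.2% methylcellulose (4 mL/kg). Blood taken from lateral tail vein, plasma separated. Proteins precipitated with 2 volumes methanol before reversed-phase HPLC, or plasma acidified and ether-extracted for normal-phase HPLC. Parent hydroxamate and carboxylic acid metabolite measured. Average of four determinations with range.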

Rattus norvegicus [4] = assay: Plasma concentration was evaluated for corresponding hydroxamic acid metabolite at 100 mg/kg dose peroral administration in rats after 60 min; type: functional, organism-based; parameters: dose 100 mg/kg; outline: as §2
Rattus norvegicus [5] = assay: Plasma concentration was evaluated for corresponding carboxylic acid metabolite at 100 mg/kg dose peroral administration in rats after 20 min; type: functional, organism-based; parameters: dose 100 mg/kg; outline: as §2
Rattus norvegicus [6] = assay: Plasma concentration was evaluated for corresponding carboxylic acid metabolite at 100 mg/kg dose peroral administration in rats after 60 min; type: functional, organism-based; parameters: dose 100 mg/kg; outline: as §2
Rattus norvegicus [7] = assay: Inhibition of leukotriene biosynthesis was determined in vivo with the rat peritoneal anaphylaxis model administered perorally at 100 mg/kg; not significant; type: functional, organism-based; parameters: dose 100 mg/kg; outline: as §1
Rattus norvegicus [8] = assay: Inhibition of leukotriene biosynthesis was determined in vivo with the rat peritoneal anaphylaxis model administered perorally at 100 mg/kg *p > 0.05; type: functional; conditions: route oral; outline: as §1

## Cc1cc(C)c(-c2ccc(C(=O)N(C)O)cc2)c(C)c1
Rattus norvegicus [1]
  inhibition in vivo at 100 mg/kg: 41%
[2]
  IC50: 60 nM

## CCCCOc1ccc(C(C)C(=O)N(C)O)cc1 (stereo not drawn)
Rattus norvegicus [3]
  Concentration: 38 µM
Rattus norvegicus [4]
  Concentration: 13 µM
Rattus norvegicus [5]
  Concentration: 40 µM
Rattus norvegicus [1]
  inhibition in vivo at 100 mg/kg: 62%
Rattus norvegicus [6]
  Concentration: 50 µM
[2]
  IC50: 730 nM

## COc1ccc2cc(C(C)C(=O)N(C)O)ccc2c1 (stereo not drawn)
Rattus norvegicus [3]
  Concentration: 1.7 µM
Rattus norvegicus [4]
  Concentration: 1.3 µM
Rattus norvegicus [5]
  Concentration: 3 µM
Rattus norvegicus [1]
  inhibition in vivo at 100 mg/kg: 52%
Rattus norvegicus [6]
  Concentration: 4 µM
[2]
  IC50: 410 nM

## Cc1cc(C)c(-c2ccc(/C=C/C(=O)N(C)O)cc2)c(C)c1
[2]
  IC50: 22 nM
Rattus norvegicus [7]
  inhibition: inactive

## CC(C(=O)N(C)O)c1ccc(OCc2ccccc2)cc1 (stereo not drawn)
Rattus norvegicus [3]
  Concentration: 8.4 µM
Rattus norvegicus [4]
  Concentration: 7.9 µM
Rattus norvegicus [5]
  Concentration: 16 µM
Rattus norvegicus [1]
  inhibition in vivo at 100 mg/kg: 62%
Rattus norvegicus [6]
  Concentration: 51 µM
[2]
  IC50: 280 nM

## CC(C)Cc1ccc(CC(=O)N(C)O)cc1
Rattus norvegicus [3]
  Concentration: 46 µM
Rattus norvegicus [4]
  Concentration: 12 µM
Rattus norvegicus [5]
  Concentration: 162 µM
Rattus norvegicus [6]
  Concentration: 138 µM

## CN(O)C(=O)c1ccc2ccccc2c1
Rattus norvegicus [7]
  inhibition: inactive

## Cc1cc(C)c(-c2ccc(C(=O)NO)cc2)c(C)c1
Rattus norvegicus [7]
  inhibition: inactive

## CC(C)Oc1ccc(C(C)C(=O)N(C)O)cc1 (stereo not drawn)
Rattus norvegicus [4]
  Concentration: 38 µM
Rattus norvegicus [1]
  inhibition in vivo at 100 mg/kg: 67%
[2]
  IC50: 3700 nM

## CC(C)Cc1ccc(C(C)C(=O)N(O)C(C)C)cc1 (stereo not drawn)
Rattus norvegicus [3]
  Concentration: < 4 µM
Rattus norvegicus [4]
  Concentration: < 4 µM
Rattus norvegicus [5]
  Concentration: < 4 µM
Rattus norvegicus [6]
  Concentration: < 4 µM

## CC(C)Cc1ccc(/C=C/C(=O)N(C)O)cc1
Rattus norvegicus [3]
  Concentration: < 4 µM
Rattus norvegicus [4]
  Concentration: < 4 µM
Rattus norvegicus [5]
  Concentration: 1.9 µM
Rattus norvegicus [6]
  Concentration: 4.5 µM

## CC(C)Cc1ccc(C(C)(C)C(=O)N(C)O)cc1
Rattus norvegicus [3]
  Concentration: 5.8 µM
Rattus norvegicus [4]
  Concentration: < 1 µM
Rattus norvegicus [5]
  Concentration: 9.3 µM
Rattus norvegicus [6]
  Concentration: < 1 µM

## CC(C)Cc1ccc(C(C)C(=O)N(C)O)cc1 (stereo not drawn)
Rattus norvegicus [3]
  Concentration: 32 µM
Rattus norvegicus [4]
  Concentration: 14 µM
Rattus norvegicus [5]
  Concentration: 41 µM
Rattus norvegicus [1]
  inhibition in vivo at 100 mg/kg: 65%
Rattus norvegicus [6]
  Concentration: 36 µM
[2]
  IC50: 980 nM

## CC(C)Cc1ccc(C(C(=O)N(C)O)C(C)C)cc1 (stereo not drawn)
Rattus norvegicus [3]
  Concentration: 5 µM
Rattus norvegicus [4]
  Concentration: 7.9 µM
Rattus norvegicus [5]
  Concentration: 3.7 µM
Rattus norvegicus [6]
  Concentration: 7.5 µM

## CC(C)Cc1ccc(CCC(=O)N(C)O)cc1
Rattus norvegicus [3]
  Concentration: < 10 µM
Rattus norvegicus [4]
  Concentration: < 10 µM
Rattus norvegicus [5]
  Concentration: 349 µM
Rattus norvegicus [6]
  Concentration: 80 µM

## CC(C)Cc1ccc(C(=O)N(C)O)cc1
Rattus norvegicus [3]
  Concentration: < 5 µM
Rattus norvegicus [4]
  Concentration: < 5 µM
Rattus norvegicus [5]
  Concentration: 432 µM
Rattus norvegicus [6]
  Concentration: 404 µM

## CN(O)C(=O)/C=C/c1ccc2ccccc2c1
Rattus norvegicus [8]
  inhibition in vivo at 100 mg/kg: 66%

## CC(C)Cc1ccc(C(C)C(=O)NO)cc1 (stereo not drawn) [IBUPROXAM]
Rattus norvegicus [3]
  Concentration: 49 µM
Rattus norvegicus [4]
  Concentration: 27 µM
Rattus norvegicus [5]
  Concentration: 114 µM
Rattus norvegicus [6]
  Concentration: 146 µM
[2]
  IC50: 4840 nM
Rattus norvegicus [7]
  inhibition: inactive
